Assay results reported in ChEMBL document CHEMBL1212832, “Antiprotozoal steroidal saponins from the marine sponge Pandaros acanthifolium” (J Nat Prod, 2010).
Activity calls are given as the source filed them. No cut-off for these calls is given here.

Assays:
L6 = experiment: Cytotoxicity against rat L6 cells after 72 hrs by Alamar blue assay; assay type: cell-based; details: l6, 72 h
Outline: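 4 × 10^4 L6 cells per well in RPMI 1640 with 10% FBS and L-glutamine, exposed 72 h to seven 3-fold dilutions (90–0.12 µg/mL). Resazurin (Alamar Blue) added for 2 h, fluorescence read at ex 536/em 588 nm.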

Leishmania donovani [1] = experiment: Antileishmanial activity against Leishmania donovani (MHOM/ET/67/L82) amastigotes after 72 hrs; assay type: functional, organism-based; details: MHOM/ET/67/L82, 72 h
Plasmodium falciparum = experiment: Antimalarial activity against chloroquine and pyrimethamine-resistant Plasmodium falciparum K1 assessed as inhibition of [3H]hypoxanthine incorporation after 48 hrs by scintillation counting; assay type: functional, organism-based
Outline: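 K1 strain (chloroquine- and pyrimethamine-resistant) cultured in RPMI 1640 with 5% Albumax II, 0.2% w/v glucose, 0.03% L-glutamine. Two-fold dilution series from DMSO stocks, final DMSO ≤0.25%. 48 h at 37 °C, then 0.1 µCi [3H]-hypoxanthine added and incubated 24 h more. Freeze-stopped at -80 °C, harvested onto glass fiber filters, scintillation counted. IC50 calculated. Chloroquine as standard.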

Trypanosoma cruzi = experiment: Trypanocidal activity against trypomastigote form of Trypanosoma cruzi Tulahuen infected in rat L6 cells after 96 hrs; assay type: functional, organism-based; details: L6, 96 h
Outline: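 L6 cells seeded at 2000 per well in RPMI 1640 with 10% FBS, 2 mM L-glutamine; after 24 h, 5000 trypomastigotes of the LacZ-expressing C2C4 line added. After 48 h, medium replaced with seven 3-fold dilutions (90–0.12 µg/mL) for 96 h.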

[2] = tested on: Trypanosoma brucei rhodesiense; experiment: Trypanocidal activity against Trypanosoma brucei rhodesiense STIB 900 after 72 hrs; assay type: functional, organism-based; details: STIB 900, 72 h
Outline: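 Bloodstream forms (10^4 per well) in MEM with 25 mM HEPES, extra glucose, non-essential amino acids, 2-mercaptoethanol, pyruvate and 15% heat-inactivated horse serum; seven 3-fold dilutions from 90 to 0.12 µg/mL, 72 h at 37 °C, 5% CO2. Resazurin added for 2–4 h, fluorescence at ex 536/em 588 nm; melarsoprol as standard.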

[3] = target: T1, 3-oxoacyl-acyl-carrier protein reductase (Plasmodium falciparum) (UniProt Q965D6); experiment: Inhibition of Plasmodium falciparum recombinant FabG at 20 ug/mL by spectrophotometric analysis
T1 sequence (whole entry): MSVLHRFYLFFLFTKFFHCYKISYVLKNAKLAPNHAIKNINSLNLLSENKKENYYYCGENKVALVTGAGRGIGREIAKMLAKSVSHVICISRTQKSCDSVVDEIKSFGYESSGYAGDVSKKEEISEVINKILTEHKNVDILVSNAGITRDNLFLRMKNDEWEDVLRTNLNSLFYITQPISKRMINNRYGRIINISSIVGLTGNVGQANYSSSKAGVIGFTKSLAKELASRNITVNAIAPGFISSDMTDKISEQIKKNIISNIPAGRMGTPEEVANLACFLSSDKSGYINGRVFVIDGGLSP

[4] = Inhibition of Plasmodium falciparum recombinant FabI at 20 ug/mL by spectrophotometric analysis
[5] = target: T2, Fatty acid synthase (Plasmodium falciparum) (UniProt Q965D7); experiment: Inhibition of Plasmodium falciparum recombinant FabZ at 20 ug/mL by spectrophotometric analysis
T2 sequence (whole entry): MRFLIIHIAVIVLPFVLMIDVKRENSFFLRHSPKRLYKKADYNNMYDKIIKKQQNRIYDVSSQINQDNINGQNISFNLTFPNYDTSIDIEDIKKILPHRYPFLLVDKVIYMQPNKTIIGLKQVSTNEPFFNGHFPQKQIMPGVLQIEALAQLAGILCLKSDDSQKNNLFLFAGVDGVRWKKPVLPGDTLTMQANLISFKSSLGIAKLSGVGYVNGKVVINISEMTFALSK

Leishmania donovani [6] = experiment: Ratio of miltefosine IC50 to compound IC50 for Leishmania donovani (MHOM/ET/67/L82) amastigotes

## CC[C@@H](C(=O)C[C@@H](C)C1=C(O)C(=O)[C@@H]2C3=CC[C@H]4C[C@@H](O[C@@H]5O[C@H](C(=O)OC)[C@@H](O)[C@H](O[C@@H]6OC[C@@H](O)[C@H](O)[C@H]6O)[C@H]5O)CC[C@]4(C)[C@H]3CC[C@]12C)C(C)C [METHYL ESTER PANDAROSIDE G]
L6
  Activity: 0.22 µM
Leishmania donovani [1]
  IC50: 51 nM
Plasmodium falciparum
  IC50: 390 nM
Trypanosoma cruzi
  IC50: 0.77 µM
[2]
  IC50: 38 nM
[3]
  Activity: inactive
[4]
  Activity: inactive
[5]
  Activity: inactive
Leishmania donovani [6]
  Ratio IC50: 10

## CC(C)[C@@H](C)C(=O)C[C@@H](C)C1=C(O)C(=O)[C@@H]2C3=C(CC[C@]12C)[C@@]1(C)CC[C@H](O[C@@H]2O[C@H](C(=O)O)[C@@H](O)[C@H](O[C@@H]4OC[C@@H](O)[C@H](O)[C@H]4O)[C@H]2O)C[C@@H]1CC3 [PANDAROSIDE F]
L6
  Activity: 10.8 µM
Leishmania donovani [1]
  IC50: 4300 nM
Plasmodium falciparum
  IC50: 5700 nM
Trypanosoma cruzi
  IC50: 20.3 µM
[2]
  IC50: 2400 nM
[3]
  Activity: inactive
[4]
  Activity: inactive
[5]
  Activity: inactive

## CC[C@@H](C(=O)C[C@@H](C)C1=C(O)C(=O)[C@@H]2C3=CC[C@H]4C[C@@H](O[C@@H]5O[C@H](C(=O)O)[C@@H](O)[C@H](O[C@@H]6OC[C@@H](O)[C@H](O)[C@H]6O)[C@H]5O)CC[C@]4(C)[C@H]3CC[C@]12C)C(C)C [PANDAROSIDE G]
L6
  Activity: 5.4 µM
Leishmania donovani [1]
  IC50: 1300 nM
Plasmodium falciparum
  IC50: 2500 nM
Trypanosoma cruzi
  IC50: 9.7 µM
[2]
  IC50: 800 nM
[3]
  Activity: inactive
[4]
  Activity: inactive
[5]
  Activity: inactive
